Data from ChEMBL document CHEMBL2407028, “Discovery of novel oxazolidinedione derivatives as potent and selective mineralocorticoid receptor antagonists” (Bioorg Med Chem Lett, 2013).

Key:
[1] = biological target: T1, Estrogen receptor (Homo sapiens, UniProt P03372); test: Antagonist activity at estrogen receptor alpha (unknown origin) by NH Pro assay
T1 sequence (P03372 whole entry): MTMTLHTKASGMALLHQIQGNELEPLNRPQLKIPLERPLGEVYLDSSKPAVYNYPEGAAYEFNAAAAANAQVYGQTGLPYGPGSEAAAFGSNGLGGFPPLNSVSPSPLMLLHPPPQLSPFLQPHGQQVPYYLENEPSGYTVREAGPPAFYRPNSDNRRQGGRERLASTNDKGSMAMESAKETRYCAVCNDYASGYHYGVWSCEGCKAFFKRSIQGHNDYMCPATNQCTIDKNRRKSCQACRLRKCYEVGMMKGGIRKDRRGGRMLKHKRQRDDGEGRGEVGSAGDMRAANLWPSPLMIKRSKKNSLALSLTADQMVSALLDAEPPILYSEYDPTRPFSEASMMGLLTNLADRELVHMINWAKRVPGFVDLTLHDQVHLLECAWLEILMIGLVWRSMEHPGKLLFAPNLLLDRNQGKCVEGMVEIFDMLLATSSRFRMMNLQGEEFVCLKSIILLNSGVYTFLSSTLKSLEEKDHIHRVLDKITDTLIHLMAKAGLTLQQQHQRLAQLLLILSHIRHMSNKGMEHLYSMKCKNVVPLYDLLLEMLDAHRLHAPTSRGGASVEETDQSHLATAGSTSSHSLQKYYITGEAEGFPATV

[2] = Oral bioavailability in rat at 1 mg/kg; assay type: ADME, organism-based; conditions: in vivo
Procedure, shortened: (§1)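 Rats dosed at 1 mg/kg iv (n = 2) or 1 mg/kg po (n = 3), formulated at 1 mg/mL in PEG 200:water (70:30). Blood concentrations measured by LC/MS/MS after protein precipitation with acetonitrile.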

[3] = biological target: T2, Androgen receptor (Homo sapiens, UniProt P10275); test: Antagonist activity at androgen receptor (unknown origin) by NH Pro assay
T2 sequence (P10275 whole entry): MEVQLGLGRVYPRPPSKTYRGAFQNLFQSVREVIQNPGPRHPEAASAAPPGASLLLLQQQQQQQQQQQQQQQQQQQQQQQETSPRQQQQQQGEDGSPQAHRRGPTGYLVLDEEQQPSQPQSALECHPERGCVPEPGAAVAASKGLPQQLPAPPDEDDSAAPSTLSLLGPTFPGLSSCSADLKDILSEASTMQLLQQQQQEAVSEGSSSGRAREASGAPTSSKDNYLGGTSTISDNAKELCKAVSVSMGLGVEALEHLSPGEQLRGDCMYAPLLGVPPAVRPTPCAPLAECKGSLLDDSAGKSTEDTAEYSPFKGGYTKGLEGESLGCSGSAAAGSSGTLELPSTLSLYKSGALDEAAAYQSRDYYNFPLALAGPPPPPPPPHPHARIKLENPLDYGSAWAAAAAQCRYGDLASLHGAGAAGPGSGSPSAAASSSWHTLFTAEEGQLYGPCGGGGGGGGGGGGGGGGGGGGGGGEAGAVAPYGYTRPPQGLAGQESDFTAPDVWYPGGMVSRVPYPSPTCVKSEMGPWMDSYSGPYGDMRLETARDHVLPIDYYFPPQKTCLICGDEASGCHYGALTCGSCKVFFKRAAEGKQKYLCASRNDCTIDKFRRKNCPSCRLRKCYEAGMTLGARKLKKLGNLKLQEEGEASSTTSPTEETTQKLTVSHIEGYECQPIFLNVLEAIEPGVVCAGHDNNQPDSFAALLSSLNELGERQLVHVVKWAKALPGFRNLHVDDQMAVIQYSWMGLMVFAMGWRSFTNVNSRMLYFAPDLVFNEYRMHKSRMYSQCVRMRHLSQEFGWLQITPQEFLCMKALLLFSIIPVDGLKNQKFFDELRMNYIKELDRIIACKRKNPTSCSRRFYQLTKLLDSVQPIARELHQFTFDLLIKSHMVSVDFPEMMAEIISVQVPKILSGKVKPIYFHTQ

[4] = tested on: Rattus norvegicus; test: Dose normalized AUC in rat at 1 mg/kg, iv; assay type: ADME, organism-based; set-up: dose 1 mg/kg, route intravenous; conditions: in vivo; procedure, shortened: as §1
[5] = biological target: T3, Progesterone receptor (Homo sapiens, UniProt P06401); test: Antagonist activity at progesterone receptor beta (unknown origin) by NH Pro assay
T3 sequence (P06401 whole entry): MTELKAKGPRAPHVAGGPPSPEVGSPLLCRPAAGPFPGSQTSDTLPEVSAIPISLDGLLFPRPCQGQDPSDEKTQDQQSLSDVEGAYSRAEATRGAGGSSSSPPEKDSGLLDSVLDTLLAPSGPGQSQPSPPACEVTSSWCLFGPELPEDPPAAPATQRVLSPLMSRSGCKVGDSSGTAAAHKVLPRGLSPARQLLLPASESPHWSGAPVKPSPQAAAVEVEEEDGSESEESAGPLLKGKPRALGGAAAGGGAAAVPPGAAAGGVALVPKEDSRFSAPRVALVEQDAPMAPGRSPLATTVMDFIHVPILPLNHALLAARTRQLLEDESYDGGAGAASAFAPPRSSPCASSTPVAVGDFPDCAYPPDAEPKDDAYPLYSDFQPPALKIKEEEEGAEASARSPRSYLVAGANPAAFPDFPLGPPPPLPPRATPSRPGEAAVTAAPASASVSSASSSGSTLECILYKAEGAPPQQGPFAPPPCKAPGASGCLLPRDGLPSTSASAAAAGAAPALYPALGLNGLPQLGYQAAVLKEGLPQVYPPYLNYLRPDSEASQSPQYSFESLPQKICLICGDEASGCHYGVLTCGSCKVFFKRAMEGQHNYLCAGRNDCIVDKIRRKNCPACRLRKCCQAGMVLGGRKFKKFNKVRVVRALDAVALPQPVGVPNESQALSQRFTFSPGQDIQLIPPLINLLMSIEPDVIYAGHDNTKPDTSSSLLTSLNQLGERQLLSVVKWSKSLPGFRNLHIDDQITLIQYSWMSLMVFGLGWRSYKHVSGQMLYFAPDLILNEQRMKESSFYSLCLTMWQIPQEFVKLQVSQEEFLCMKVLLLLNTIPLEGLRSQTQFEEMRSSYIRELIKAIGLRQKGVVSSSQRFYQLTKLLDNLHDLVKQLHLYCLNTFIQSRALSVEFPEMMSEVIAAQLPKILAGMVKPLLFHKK

[6] = biological target: T3, Progesterone receptor; test: Agonist activity at progesterone receptor beta (unknown origin) by NH Pro assay

COc1cc(CNC(=O)[C@@]2(Cc3ccccc3)OC(=O)N([C@@H]3CCc4ccccc43)C2=O)cc(OC)c1
IC50 [1]: 17 µM | bioavailability [2]: 28% | IC50 [3]: 12 µM | AUC/dose [4]: 0.89 µM·kg·h/mg | IC50 [5]: 8.1 µM | EC50 [6]: > 20 µM

C[C@H](c1ccc(F)cc1)N1C(=O)O[C@](Cc2ccc(F)cc2)(C(=O)NCc2ccc(Cl)c(Cl)c2)C1=O
IC50 [1]: 7.3 µM | bioavailability [2]: 63% | IC50 [3]: > 20 µM | AUC/dose [4]: 0.46 µM·kg·h/mg | IC50 [5]: 3.6 µM | EC50 [6]: > 20 µM
